We go through six compounds from ChEMBL document CHEMBL1145088, “Ascochlorin derivatives as ligands for nuclear hormone receptors” (J Med Chem, 2003).

In one series the test system is U2OS (Homo sapiens). In words: Concentration required for inhibition of U2OS cell growth.
A further series concerns the target T1, Estrogen receptor (Homo sapiens, UniProt P03372).
T1 sequence (P03372 whole entry): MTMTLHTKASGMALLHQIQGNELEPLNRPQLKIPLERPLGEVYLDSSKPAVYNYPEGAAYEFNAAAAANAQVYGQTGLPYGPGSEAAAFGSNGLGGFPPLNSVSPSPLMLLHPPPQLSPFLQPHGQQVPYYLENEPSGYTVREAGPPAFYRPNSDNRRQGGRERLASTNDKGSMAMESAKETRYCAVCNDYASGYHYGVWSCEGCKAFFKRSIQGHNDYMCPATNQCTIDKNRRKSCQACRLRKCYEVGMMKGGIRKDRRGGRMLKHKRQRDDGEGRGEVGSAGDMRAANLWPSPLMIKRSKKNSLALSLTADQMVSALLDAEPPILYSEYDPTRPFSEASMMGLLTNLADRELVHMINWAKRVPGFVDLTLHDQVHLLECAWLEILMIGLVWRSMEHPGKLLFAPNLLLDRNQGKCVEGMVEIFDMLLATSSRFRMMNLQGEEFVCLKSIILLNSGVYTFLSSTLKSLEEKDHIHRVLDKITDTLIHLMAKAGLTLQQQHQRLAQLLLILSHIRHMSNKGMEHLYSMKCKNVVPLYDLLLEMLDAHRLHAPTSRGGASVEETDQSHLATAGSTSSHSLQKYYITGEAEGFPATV
In words: Minimum effective concentration required to activate Estrogen receptor 1 (ER alpha); Not detected.

Series [1] addresses T2, Nuclear receptor subfamily 1 group I member 2 (Homo sapiens, UniProt O75469).
T2 sequence (O75469 whole entry): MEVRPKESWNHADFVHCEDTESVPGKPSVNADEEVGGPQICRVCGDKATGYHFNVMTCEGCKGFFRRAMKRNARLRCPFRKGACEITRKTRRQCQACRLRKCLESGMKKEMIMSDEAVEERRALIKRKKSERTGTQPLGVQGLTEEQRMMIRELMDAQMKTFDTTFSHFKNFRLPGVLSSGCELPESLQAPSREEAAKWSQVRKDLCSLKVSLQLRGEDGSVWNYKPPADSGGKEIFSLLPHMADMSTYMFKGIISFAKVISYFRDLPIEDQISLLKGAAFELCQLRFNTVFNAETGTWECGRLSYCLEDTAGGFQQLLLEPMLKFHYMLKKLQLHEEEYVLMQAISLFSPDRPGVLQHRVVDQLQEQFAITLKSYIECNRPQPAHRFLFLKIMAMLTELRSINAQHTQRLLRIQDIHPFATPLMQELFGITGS
The series is described as follows: Minimum effective concentration required to activate pregnane X receptor (PXR).

Series [2] concerns the target T3, Peroxisome proliferator-activated receptor alpha (Homo sapiens) (UniProt Q07869).
T3 sequence (whole entry): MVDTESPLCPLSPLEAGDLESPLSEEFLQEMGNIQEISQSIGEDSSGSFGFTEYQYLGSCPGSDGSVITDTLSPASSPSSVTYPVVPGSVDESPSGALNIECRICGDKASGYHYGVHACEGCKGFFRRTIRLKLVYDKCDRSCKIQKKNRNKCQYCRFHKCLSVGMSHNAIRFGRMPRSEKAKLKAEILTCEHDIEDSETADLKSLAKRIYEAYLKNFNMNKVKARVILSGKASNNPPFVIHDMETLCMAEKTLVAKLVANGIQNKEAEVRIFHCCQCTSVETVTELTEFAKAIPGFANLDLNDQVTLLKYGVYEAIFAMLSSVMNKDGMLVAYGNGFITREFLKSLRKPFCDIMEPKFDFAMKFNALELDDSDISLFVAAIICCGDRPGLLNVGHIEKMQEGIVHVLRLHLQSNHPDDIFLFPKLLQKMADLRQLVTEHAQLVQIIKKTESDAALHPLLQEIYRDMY
The series is described as follows: Minimum effective concentration for peroxisome proliferator activated receptor (PPAR alpha) activation.

Series [3] deals with T4, Estrogen receptor beta (Homo sapiens, UniProt Q92731). The series is described as follows: Minimum effective concentration required to activate Estrogen receptor 2 (ER beta); Not detected.
The target in series [4] is T2, Nuclear receptor subfamily 1 group I member 2. In words: Minimum effective concentration required to inhibit pregnane X receptor (PXR). In short, it runs like this: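 U2OS cells (1 × 10^6 per 10 cm dish) were calcium-phosphate transfected with the receptor expression vector (2 µg; Gal4 fusions for PXR and PPARα), the matching reporter (4 µg) and pCMV-β-galactosidase (4 µg). They were cultured 12 h, PBS-washed, given fresh medium 4 h, trypsinized and exposed to drugs 20 h. Luciferase/CAT activity normalized to β-galactosidase as stimulation index; triplicate cultures.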

In series [5] the target is T5, Peroxisome proliferator-activated receptor gamma (Homo sapiens) (UniProt P37231).
T5 sequence (whole entry): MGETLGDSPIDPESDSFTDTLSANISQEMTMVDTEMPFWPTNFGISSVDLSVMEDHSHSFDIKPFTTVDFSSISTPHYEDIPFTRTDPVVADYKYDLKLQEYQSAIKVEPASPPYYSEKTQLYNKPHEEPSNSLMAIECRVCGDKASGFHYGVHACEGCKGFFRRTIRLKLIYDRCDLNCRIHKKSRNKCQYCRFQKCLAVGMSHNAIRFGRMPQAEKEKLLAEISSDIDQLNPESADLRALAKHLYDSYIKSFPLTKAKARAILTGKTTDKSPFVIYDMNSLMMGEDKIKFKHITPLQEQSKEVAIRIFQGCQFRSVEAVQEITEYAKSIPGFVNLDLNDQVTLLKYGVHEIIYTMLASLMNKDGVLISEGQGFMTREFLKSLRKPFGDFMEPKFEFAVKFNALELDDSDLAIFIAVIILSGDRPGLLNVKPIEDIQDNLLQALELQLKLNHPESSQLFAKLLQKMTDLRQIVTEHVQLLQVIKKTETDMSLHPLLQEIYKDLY
In words: Minimum effective concentration required to inhibit Peroxisome proliferator activated receptor gamma (PPAR gamma).

Series [6] concerns the target T6, Androgen receptor (Homo sapiens) (UniProt P10275).
T6 sequence (whole entry): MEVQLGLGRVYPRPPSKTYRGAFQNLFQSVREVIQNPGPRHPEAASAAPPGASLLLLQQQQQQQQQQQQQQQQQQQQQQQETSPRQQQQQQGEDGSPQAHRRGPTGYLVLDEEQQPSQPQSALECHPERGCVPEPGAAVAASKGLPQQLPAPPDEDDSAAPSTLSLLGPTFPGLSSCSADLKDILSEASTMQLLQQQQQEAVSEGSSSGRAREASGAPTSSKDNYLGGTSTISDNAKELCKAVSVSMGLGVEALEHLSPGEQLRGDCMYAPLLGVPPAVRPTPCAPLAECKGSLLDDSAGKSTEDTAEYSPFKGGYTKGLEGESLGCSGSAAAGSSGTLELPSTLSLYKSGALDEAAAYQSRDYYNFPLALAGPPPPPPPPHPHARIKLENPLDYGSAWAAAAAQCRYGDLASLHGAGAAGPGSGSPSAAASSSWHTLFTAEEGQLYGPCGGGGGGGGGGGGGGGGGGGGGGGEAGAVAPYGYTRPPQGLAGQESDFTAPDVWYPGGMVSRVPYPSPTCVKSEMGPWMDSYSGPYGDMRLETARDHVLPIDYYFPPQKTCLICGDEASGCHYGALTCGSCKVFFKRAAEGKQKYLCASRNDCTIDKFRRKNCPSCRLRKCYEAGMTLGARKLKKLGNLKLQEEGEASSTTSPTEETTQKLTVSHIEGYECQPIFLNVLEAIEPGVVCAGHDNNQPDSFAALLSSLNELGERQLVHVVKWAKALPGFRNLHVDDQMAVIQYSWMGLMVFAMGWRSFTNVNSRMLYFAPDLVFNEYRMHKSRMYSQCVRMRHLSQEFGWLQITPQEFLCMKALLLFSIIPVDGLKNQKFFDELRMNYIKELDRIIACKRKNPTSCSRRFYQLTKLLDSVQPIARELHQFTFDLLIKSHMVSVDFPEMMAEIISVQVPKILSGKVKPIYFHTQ
The series is described as follows: Minimum effective concentration for androgen receptor (AR) activation.

In series [7] the target is T4, Estrogen receptor beta. In words: Minimum effective concentration for Estrogen receptor 2 (ER beta) inhibition. In short, it runs like this: (§1)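 U2OS cells were calcium-phosphate co-transfected with an ER expression vector (2 µg), an ER reporter plasmid (4 µg) and pCMV-β-galactosidase (4 µg) as internal control. After 12 h cells were PBS-washed and recovered 4 h, then trypsinized and exposed to drugs for 20 h. Lysate reporter activity was normalised to β-gal and expressed as stimulation index; triplicate cultures.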

For series [8], the target named is T7, Estrogen receptor (Homo sapiens) (UniProt P03372).
T7 sequence (whole entry): T1 sequence (P03372 whole entry)
In words: Minimum effective concentration for Estrogen receptor 1 (ER alpha) inhibition. In short, it runs like this: as §1

T4 sequence (Q92731 whole entry, the tested form may be a part): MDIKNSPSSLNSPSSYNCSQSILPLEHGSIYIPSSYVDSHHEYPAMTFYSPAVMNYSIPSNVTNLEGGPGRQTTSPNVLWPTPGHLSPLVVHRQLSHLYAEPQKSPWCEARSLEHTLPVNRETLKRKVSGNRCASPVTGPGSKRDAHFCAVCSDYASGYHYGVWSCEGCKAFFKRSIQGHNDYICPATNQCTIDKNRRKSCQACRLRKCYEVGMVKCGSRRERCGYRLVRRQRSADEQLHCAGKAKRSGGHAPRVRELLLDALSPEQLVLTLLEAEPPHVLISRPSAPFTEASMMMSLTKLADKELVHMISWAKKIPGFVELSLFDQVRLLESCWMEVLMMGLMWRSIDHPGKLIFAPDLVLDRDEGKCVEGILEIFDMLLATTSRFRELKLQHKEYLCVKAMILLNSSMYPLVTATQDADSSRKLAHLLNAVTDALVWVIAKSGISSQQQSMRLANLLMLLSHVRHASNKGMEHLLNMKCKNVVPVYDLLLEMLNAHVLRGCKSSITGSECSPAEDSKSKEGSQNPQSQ

As a reminder, the IC50 is the concentration needed to halve the response being measured. A high value points to weaker potency in that assay. Compound `C/C(=C\Cc1c(O)c(Cl)c(C)c(C=O)c1O)CC/C=C(\C)C1=CC(=O)C(C)(C)O1` had a concentration for half-maximal inhibition (IC50) in the series with U2OS (Homo sapiens) of 56 µM. In addition, the MEC entry on Estrogen receptor is “Not Active”; in series [1], 1 µM; in series [2], 10 µM; on Estrogen receptor beta [3], “Not Active”.
For the compound `COc1c(C=O)c(C)c(Cl)c(OC(=O)c2ccncc2)c1C/C=C(C)/C=C/[C@@]1(C)[C@H](C)CCC(=O)[C@@H]1C`, the figures for the MEC in [4] and in [5] were 3 µM and 0.3 µM, respectively.
Take `COc1c(C=O)c(C)c(Cl)c(OC(=O)c2ccccn2)c1C/C=C(C)/C=C/[C@@]1(C)[C@H](C)CCC(=O)[C@@H]1C`: the MEC in [4] was 1 µM; in series [5], 30 µM.
For the compound `CC(/C=C/[C@@]1(C)[C@H](C)CCC(=O)[C@@H]1C)=C\Cc1c(O)c(C=O)c(C)c(Cl)c1OC(=O)c1ccccn1`, the MEC stood at 1 µM in [4] and 3 µM in series [5].
For `CC(=O)Oc1c(Cl)c(C)c(C(=O)O)c(OC(C)=O)c1C/C=C(C)/C=C/[C@@]1(C)[C@H](C)CCC(=O)[C@@H]1C`, the half-inhibitory concentration (IC50) in the series on U2OS (Homo sapiens) was 32 µM. In addition, the MEC entry on Estrogen receptor was “Not Active”; in series [1], 1 µM; in series [6], 1 µM; on Estrogen receptor beta [3], “Not Active”.
Turning to `CC(/C=C/[C@@]1(C)[C@H](C)CCC(=O)[C@@H]1C)=C\Cc1c(O)c(Cl)c(C)c(C=O)c1O` [ASCOCHLORIN], the MEC (on Estrogen receptor beta [7]; in series [8]; in [1]) was 1 µM each time. The IC50 with U2OS (Homo sapiens) came out at 1 µM.
